pIC50: −log10 of the molar value. The source made the active and inactive calls. The rule behind the calls is not given here.
Tests used:
HeLa [1] = experiment: Induction of apoptosis in human HeLa cells assessed as increase in hypodiploid DNA content at subG1-phase after 24 hrs by flow cytometric analysis relative to untreated control; format: functional, cell-based
Method in brief: (§1)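 HeLa cells treated for 24 h over 0.06–0.5 µM. Cells fixed in ice-cold 70% ethanol, lysed with buffer containing RNase A and 0.1% Triton X-100, and stained with PI. DNA content read by flow cytometry, including the sub-G1 fraction. Mean ± SEM of three independent experiments.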

A549 = experiment: Antiproliferative activity against human A549 cells after 72 hrs by MTT assay; format: functional, cell-based; settings: A549, 72 h
Method in brief: (§2)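 Cells seeded at 8 × 10³ per well in complete medium and exposed to a range of compound concentrations at 37 °C for 72 h. Viability read by MTT test. IC50 taken as the concentration inhibiting proliferation by 50%.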

[2] = Inhibition of bovine brain tubulin polymerization after 20 mins by turbidimetry; set-up: species or system Bos taurus
Method in brief: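 Purified bovine brain tubulin at 10 µM was preincubated with compound in glutamate buffer at 30 °C, then cooled to 0 °C and GTP added. Samples were warmed to 30 °C in a recording spectrophotometer and assembly followed by turbidity.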

LoVo = experiment: Antiproliferative activity against doxorubicin-resistant human LoVo cells after 72 hrs by MTT assay; format: functional, cell-based; method in brief: as §2
HeLa [3] = experiment: Induction of apoptosis in human HeLa cells assessed as accumulation of necrotic cells after 48 hrs by Annexin-V-FITC/propidium iodide staining-based flow cytometric analysis; format: functional, cell-based
Method in brief: (§3)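 HeLa cells treated for 24 or 48 h, then labelled with annexin-V-FITC and PI. Analysed by flow cytometry with excitation at 488 nm and emission at 525 nm (FITC) and 585 nm (PI). Quadrants scored as live, early apoptotic, late apoptotic or necrotic. Mean ± SEM of four independent experiments.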

MOLT-4 = experiment: Antiproliferative activity against human MOLT4 cells after 2 days by coulter counter analysis; format: functional, cell-based; settings: MOLT-4, 48 h
HeLa [4] = experiment: Cell cycle arrest in human HeLa cells assessed as decrease in cell accumulation in G1 phase after 24 hrs by propidium iodide staining-based flow cytometry; format: functional; method in brief: as §1
Mus musculus [5] = experiment: Toxicity in BALB/c nude mouse xenografted with human HT-29 cells assessed as organism mortality at 100 mg/kg, ip administered 3 times per week for 1 week measured on day 19; format: organism-based; set-up: dose 100 mg/kg, route intraperitoneal; settings: in vivo, 168 h
Method in brief: (§4)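 HT-29 cells in log phase, suspended at 1 × 10⁷ cells/mL in serum-free RPMI 1640, 0.2 mL injected subcutaneously into the back of nude mice. At about 300 mm³, mice were randomised to vehicle or treatment groups (six per group). The compound was given in DMSO by i.p. injection at 0.01 mL/g body weight. Body weight was recorded on set days; mice were euthanised after 23 days.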

CCRF-CEM [6] = experiment: Antiproliferative activity against human CEM cells after 72 hrs by MTT assay; format: functional, cell-based; method in brief: as §2
HT-29 [7] = experiment: Antitumor activity against human HT-29 cells xenografted in BALB/c nude mouse assessed as reduction in tumor growth at 100 mg/kg, ip administered 3 times per week for 1 week; format: functional; set-up: scale not given: the % may be the effect or the level left; settings: route intraperitoneal
Method in brief: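 HT-29 cells (1 × 10⁷/mL in serum-free RPMI 1640, 0.2 mL) were injected subcutaneously in the back of nude mice. At about 300 mm³ tumours, 18 mice were randomised to vehicle or drug groups. Drug in DMSO was given i.p. at 0.01 mL/g, 100 mg/kg, three times weekly for one week. Tumour volume = (L × W²)/2 by caliper; body weight also recorded; six mice per group.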

FM3A = experiment: Antiproliferative activity against mouse FM3A cells after 2 days by coulter counter analysis; format: functional, cell-based; settings: 48 h
HeLa [8] = experiment: Induction of apoptosis in human HeLa cells assessed as accumulation of necrotic cells after 24 hrs by Annexin-V-FITC/propidium iodide staining-based flow cytometric analysis; format: functional, cell-based; method in brief: as §3
HeLa [9] = experiment: Induction of apoptosis in human HeLa cells assessed as PARP cleavage at 0.25 to 5 uM by Western blot analysis; format: functional, cell-based; settings: TDE = time-dependent effect
Method in brief: (§5)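 HeLa cells treated for 24 or 48 h were washed in cold PBS and lysed on ice for 30 min. Lysates were cleared at 15,000 × g, run on SDS-PAGE and blotted. Membranes were probed 2 h at room temperature with antibodies to the target protein, then peroxidase secondary and ECL. Blots were reprobed for β-actin as loading control.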

HeLa [10] = experiment: Induction of apoptosis in human HeLa cells assessed as decrease in Bcl2 protein expression at 0.25 to 0.5 uM after 48 hrs by Western blot analysis; format: functional, cell-based; method in brief: as §5
CCRF-CEM [11] = experiment: Ratio of IC50 for vinblastine-resistant human CEM/VBL100 cells to IC50 for human CEM cells; format: functional
HeLa [12] = experiment: Induction of apoptosis in human HeLa cells assessed as loss of mitochondrial membrane potential at 0.25 to 5 uM by JC1 staining-based flow cytometric analysis; format: functional, cell-based; settings: TDE = time-dependent effect
Method in brief: (§6)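 After 24 or 48 h treatment, HeLa cells were trypsinized and resuspended in HBSS with JC-1 (1 µM). Incubated 10 min at 37 °C, washed, and read by flow cytometry for red (590 nm) aggregate versus green (530 nm) monomer. Mean ± SEM of three experiments.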

HeLa [13] = experiment: Cell cycle arrest in human HeLa cells assessed as decrease in cell accumulation in S phase at 0.5 uM after 24 hrs by propidium iodide staining-based flow cytometry; format: functional; method in brief: as §1
Mus musculus [14] = experiment: Toxicity in nude BALB/c mouse xenografted with human HT-29 cells assessed as organism mortality at 100 mg/kg, ip administered 3 times per week for 1 week measured on day 7; format: organism-based; set-up: dose 100 mg/kg, route intraperitoneal; settings: in vivo, 168 h; method in brief: as §4
HeLa [15] = experiment: Induction of apoptosis in human HeLa cells assessed as loss of mitochondrial membrane potential after 24 to 48 hrs by JC1 staining-based flow cytometric analysis; format: functional, cell-based; method in brief: as §6
HeLa [16] = experiment: Induction of apoptosis in human HeLa cells assessed as accumulation of late apoptotic cells after 48 hrs by Annexin-V-FITC/propidium iodide staining-based flow cytometric analysis; format: functional, cell-based; method in brief: as §3
HeLa [17] = experiment: Antiproliferative activity against human HeLa cells after 2 days by coulter counter analysis; format: functional, cell-based; settings: 48 h
Method in brief: (§7)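 Cells suspended at 300,000–500,000 cells/mL and mixed 1:1 with diluted compound. Incubated at 37 °C for two days, then counted with a Coulter counter. IC50 is the concentration inhibiting proliferation by 50%, as mean ± SE from dose-response curves of at least three independent experiments.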

HT-29 [18] = experiment: Antitumor activity against human HT-29 cells xenografted in BALB/c nude mouse assessed as reduction in tumor mass at 100 mg/kg, ip administered 3 times per week for 1 week; format: functional, organism-based; set-up: dose 100 mg/kg
[19] = Antiproliferative activity against human vinblastine-resistant CEM/VBL100 cells after 72 hrs by MTT assay; format: functional, cell-based; settings: CEM/VBL100, 72 h; method in brief: as §2
HeLa [20] = experiment: Induction of cell cycle arrest at G2/M phase in human HeLa cells assessed as partial recovery in Cdc2 phosphorylation at Tyr15 at 0.25 to 5 uM after 48 hrs by Western blot analysis; format: functional, cell-based; method in brief: as §5
CCRF-CEM [21] = experiment: Antiproliferative activity against human CEM cells after 2 days by coulter counter analysis; format: functional, cell-based; settings: 48 h; method in brief: as §7

With `COc1cc(C(=O)c2sc(N3CCCC3)nc2N)cc(OC)c1OC` the Activity (HeLa [1]) was “Dose-dependent effect”, the pIC50 (A549) was 7.43 and the pIC50 [2] was 5.89. For the same molecule, the pIC50 (LoVo) was 6.37, the Activity (HeLa [3]) was “Active” and the pIC50 (MOLT-4) was 6.59. The Activity (HeLa [4]) was “Dose-dependent effect”, the Activity (Mus musculus [5]) was “Toxic” and the pIC50 (CCRF-CEM [6]) was 7.70. For the same molecule, the Activity (HT-29 [7]) was 58%, the pIC50 (FM3A) was 6.74 and the Activity (HeLa [8]) was “Dose-dependent effect”. For the same molecule, the Activity (HeLa [9]) was “tde”, the Activity (HeLa [10]) was “Active” and the “Ratio IC50” value (CCRF-CEM [11]) was 0.2. For the same molecule, the Activity (HeLa [12]) was “tde”, the Activity (HeLa [13]) was “Active” and the Activity (Mus musculus [14]) was “Toxic”. For the same molecule, the Activity (HeLa [15]) was “Dose-dependent effect”, the Activity (HeLa [16]) was “Active” and the pIC50 (HeLa [17]) was 6.47. The Activity (HT-29 [18]) was “Active”, the pIC50 [19] was 8.00 and the Activity (HeLa [20]) was “inactive”. The pIC50 (CCRF-CEM [21]) was 6.49.
